From ChEMBL document CHEMBL2040734, “Benzothiazoles: search for anticancer agents” (2012)

Key:
Type in all cases: functional
M14 = test: Cytotoxicity against human M14 cells assessed as cell growth at 0.01 uM after 48 hrs by sulforhodamine B assay; conditions: M14, 48 h, read-out: Activity
U-251 = test: Cytotoxicity against human U251 cells assessed as cell growth at 10 '-5 M after 48 hrs by sulforhodamine B assay; conditions: U-251, 48 h, read-out: Activity
OVCAR-5 = test: Growth inhibition of human OVCAR5 cells after 48 hrs by sulforhodamine B assay; conditions: OVCAR-5, 48 h
Summary of the method: (§1)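 Adherent NCI-60 lines were grown in RPMI 1640 with 5% FBS and 2 mM L-glutamine, plated at 5000–40,000 cells/well and preincubated 24 h. They were then exposed to five concentrations (0.01–100 µM, from a DMSO stock) for 48 h at 37 °C, 5% CO2. Cells were fixed with cold TCA (10% final, 60 min, 4 °C) and stained with 0.4% SRB. Dye was solubilized in 10 mM Tris base and A515 read. GI50 was derived from time-zero, control and treated absorbances.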

HCC 2998 = test: Cytotoxicity against human HCC2998 cells assessed as cell growth at 10 '-5 M after 48 hrs by sulforhodamine B assay; conditions: HCC 2998, 48 h, read-out: Activity
Summary of the method: (§2)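 Primary one-dose screen across the NCI 60-line panel at 10 µM. Cells were grown in RPMI 1640 with 5% FBS and 2 mM L-glutamine and held 24 h before drug. Drug was diluted from a DMSO concentrate. Exposure was 48 h at 37 °C, 5% CO2. Cells were fixed with TCA and stained with SRB, with absorbance read at 515 nm. Percent growth was calculated against time-zero and untreated control.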

NCI-H322M = test: Cytotoxicity against human NCI-H322M cells assessed as cell growth at 10 uM after 48 hrs by sulforhodamine B assay; conditions: read-out: Activity
SK-MEL-2 = test: Cytotoxicity against human SK-MEL-2 cells assessed as cell growth at 0.1 uM after 48 hrs by sulforhodamine B assay; conditions: SK-MEL-2, 48 h, read-out: Activity
MOLT-4 = test: Growth inhibition of human MOLT4 cells after 48 hrs by sulforhodamine B assay; conditions: MOLT-4, 48 h
Summary of the method: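 Leukemia suspension lines were grown in RPMI 1640 with 5% FBS and 2 mM L-glutamine and plated at 5000–40,000 cells/well with 24 h preincubation. They were treated at 0.01, 0.1, 1, 10 and 100 µM (DMSO stock) for 48 h at 37 °C. Settled cells were fixed with 80% TCA (16% final) and stained with 0.4% SRB in 1% acetic acid, then read at 515 nm. GI50 was calculated against time-zero and control wells.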

MDA-MB-435 = test: Cytotoxicity against human MDA-MB-435 cells assessed as cell growth at 100 uM after 48 hrs by sulforhodamine B assay; conditions: MDA-MB-435, 48 h, read-out: Activity
KM12 = test: Growth inhibition of human KM12 cells after 48 hrs by sulforhodamine B assay; conditions: KM12, 48 h; for CC50: read-out: LC50 (the source's name); summary of the method: as §1
TK-10 = test: Growth inhibition of human TK10 cells after 48 hrs by sulforhodamine B assay; conditions: TK-10, 48 h; for CC50: read-out: LC50 (the source's name); summary of the method: as §1
[1] = Cytotoxicity against human Hs 578T cells assessed as cell growth at 10 uM after 48 hrs by sulforhodamine B assay; conditions: read-out: Activity
Summary of the method: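 Five-dose NCI panel run at 0.01, 0.1, 1, 10 and 100 µM. Cells were in RPMI 1640 with 5% FBS and 2 mM L-glutamine, seeded at 5000–40,000 cells/well and pre-incubated 24 h. Drug was diluted from a DMSO stock into medium with 50 µg/ml gentamicin. Exposure was 48 h at 37 °C, 5% CO2. Cells were fixed with cold TCA and stained with 0.4% SRB, read at 515 nm. Percent growth came from time-zero, control and test absorbances.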

SR = test: Cytotoxicity against human SR cells assessed as cell growth at 10 uM after 48 hrs by sulforhodamine B assay; conditions: read-out: Activity
OVCAR-3 = test: Cytotoxicity against human OVCAR3 cells assessed as cell growth at 100 uM after 48 hrs by sulforhodamine B assay; conditions: OVCAR-3, 48 h, read-out: Activity
CCRF-CEM = test: Cytotoxicity against human CCRF-CEM cells at 0.01 uM after 48 hrs by sulforhodamine B assay
Summary of the method: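 CCRF-CEM suspension leukemia cells in RPMI 1640 with 5% FBS and 2 mM L-glutamine, plated 24 h before dosing. Five concentrations (0.01–100 µM) were applied from a DMSO stock for 48 h at 37 °C. Settled cells were fixed with 80% TCA (final 16%) and stained with SRB, with read-out at 515 nm. Percent growth was derived from time-zero and control absorbances.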

MCF7 = test: Cytotoxicity against human MCF7 cells assessed as cell growth at 10 '-5 M after 48 hrs by sulforhodamine B assay; conditions: MCF7, 48 h, read-out: Activity
HL-60(TB) = test: Growth inhibition of human HL-60(TB) cells after 48 hrs by sulforhodamine B assay; conditions: HL-60, 48 h; for CC50: read-out: LC50 (the source's name)
Summary of the method: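 HL-60(TB) suspension cells in RPMI 1640 with 5% FBS and 2 mM L-glutamine were treated for 48 h at five concentrations (0.01–100 µM). Settled cells were fixed with 16% TCA (final), SRB-stained and read at 515 nm. GI50 was the concentration giving (Ti−Tz)/(C−Tz)×100 = 50 from log concentration–growth curves, expressed as ">" if not reached at the top concentration.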

SF-268 = test: Cytotoxicity against human SF268 cells assessed as cell growth at 10 uM after 48 hrs by sulforhodamine B assay; conditions: SF-268, 48 h, read-out: Activity
DU-145 = test: Cytotoxicity against human DU145 cells assessed as cell growth at 10 '-5 M after 48 hrs by sulforhodamine B assay; conditions: DU-145, 48 h, read-out: Activity; summary of the method: as §2
SNB-19 = test: Growth inhibition of human SNB19 cells after 48 hrs by sulforhodamine B assay; conditions: SNB-19, 48 h; summary of the method: as §1
A498 = test: Cytotoxicity against human A498 cells assessed as cell growth at 1 uM after 48 hrs by sulforhodamine B assay; conditions: A498, 48 h, read-out: Activity
Summary of the method: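 NCI-60 five-dose screen. Cells were grown in RPMI 1640 with 5% FBS and 2 mM L-glutamine and preincubated 24 h. Compound (DMSO stock) was tested at 0.01, 0.1, 1, 10 and 100 µM for 48 h at 37 °C. Cells were fixed in situ with cold TCA (final 10%) and stained with 0.4% SRB. A515 was read, and percent growth was calculated against time-zero and control plates.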

NCI-H226 = test: Cytotoxicity against human NCI-H226 cells assessed as cell growth at 100 uM after 48 hrs by sulforhodamine B assay; conditions: NCI-H226, 48 h, read-out: Activity

Q: With `Cc1ccc2nc(Nc3c(C)cccc3C)sc2c1` as the compound, how does the growth at 0.01 µM (M14) read?
A: Its growth at 0.01 µM is 106%.

Q: What about the growth at 10 µM (U-251) of the same compound?
A: Its growth at 10 µM is 34%.

Q: And the GI50 (OVCAR-5)?
A: Its GI50 is > 100 µM.

Q: What about the LC50 (OVCAR-5) of the same compound?
A: The LC50 was > 100 µM.

Q: And the TGI (OVCAR-5)?
A: The TGI was > 100 µM.

Q: And the growth at 10 µM (HCC 2998)?
A: The growth at 10 µM was 54.1%.

Q: And the growth at 10 µM (NCI-H322M)?
A: Its growth at 10 µM is 67%.

Q: What about the growth at 0.1 µM (SK-MEL-2) of the same compound?
A: Its growth at 0.1 µM is 99%.

Q: What about the GI50 (MOLT-4) of the same compound?
A: The GI50 was > 100 µM.

Q: And the LC50 (MOLT-4)?
A: Its LC50 is > 100 µM.

Q: What about the TGI (MOLT-4) of the same compound?
A: The TGI was > 100 µM.

Q: What about the growth at 100 µM (MDA-MB-435) of the same compound?
A: The growth at 100 µM was -10%.

Q: And the GI50 (KM12)?
A: Its GI50 is 1.55 µM.

Q: What about the TGI (KM12) of the same compound?
A: The TGI was > 100 µM.

Q: And the CC50 (KM12)?
A: The CC50 was > 100 µM.

Q: What about the GI50 (TK-10) of the same compound?
A: The GI50 was > 100 µM.

Q: What about the TGI (TK-10) of the same compound?
A: Its TGI is > 100 µM.

Q: And the CC50 (TK-10)?
A: Its CC50 is > 100 µM.

Q: What about the growth at 10 µM [1] of the same compound?
A: Its growth at 10 µM is 40%.

Q: What about the growth at 10 µM (SR) of the same compound?
A: Its growth at 10 µM is 13%.

Q: And the growth at 100 µM (OVCAR-3)?
A: Its growth at 100 µM is 66%.

Q: What about the Activity (CCRF-CEM) of the same compound?
A: The Activity was 94%.

Q: What about the growth at 10 µM (MCF7) of the same compound?
A: Its growth at 10 µM is 19.8%.

Q: What about the TGI (HL-60(TB)) of the same compound?
A: Its TGI is > 100 µM.

Q: And the CC50 (HL-60(TB))?
A: Its CC50 is > 100 µM.

Q: What about the growth at 10 µM (SF-268) of the same compound?
A: Its growth at 10 µM is 64%.

Q: And the growth at 10 µM (DU-145)?
A: The growth at 10 µM was 62.1%.

Q: And the GI50 (SNB-19)?
A: Its GI50 is 5.83 µM.

Q: What about the LC50 (concentration causing 50% net cell kill) (SNB-19) of the same compound?
A: The LC50 (concentration causing 50% net cell kill) was > 100 µM.

Q: What about the TGI (SNB-19) of the same compound?
A: Its TGI is > 100 µM.

Q: And the growth at 1 µM (A498)?
A: The growth at 1 µM was 53%.

Q: What does the source list for `Clc1cccc(Cl)c1Nc1nc2cccc(Cl)c2s1`?
A: growth at 0.01 µM (M14): 103%; GI50 (OVCAR-5): 1.48 µM; LC50 (OVCAR-5): 5.61 µM; TGI (OVCAR-5): 2.88 µM; growth at 10 µM (HCC 2998): -26.1%; growth at 10 µM (NCI-H322M): -83%; growth at 0.1 µM (SK-MEL-2): 88%; GI50 (MOLT-4): 1.05 µM; LC50 (MOLT-4): > 100 µM; TGI (MOLT-4): 3.75 µM; growth at 100 µM (MDA-MB-435): -67%; GI50 (KM12): 1.2 µM; TGI (KM12): 2.48 µM; CC50 (KM12): 5.15 µM; GI50 (TK-10): 1.16 µM; TGI (TK-10): 2.57 µM; CC50 (TK-10): 5.67 µM; growth at 10 µM [1]: -41%; growth at 100 µM (NCI-H226): -72%; growth at 10 µM (SR): -49%; growth at 100 µM (OVCAR-3): -76%; Activity (CCRF-CEM): 96%; growth at 10 µM (MCF7): -14.7%; GI50 (HL-60(TB)): 1.32 µM; TGI (HL-60(TB)): 3.75 µM; CC50 (HL-60(TB)): 20.6 µM; growth at 10 µM (SF-268): -87%; growth at 10 µM (DU-145): -7.04%; GI50 (SNB-19): 1.34 µM; LC50 (concentration causing 50% net cell kill) (SNB-19): 6.74 µM; TGI (SNB-19): 3 µM; growth at 1 µM (A498): 26%
